Series [1] has as its target T1, Prostaglandin G/H synthase 2 (Mus musculus, UniProt Q05769).
T1 sequence (Q05769 whole entry): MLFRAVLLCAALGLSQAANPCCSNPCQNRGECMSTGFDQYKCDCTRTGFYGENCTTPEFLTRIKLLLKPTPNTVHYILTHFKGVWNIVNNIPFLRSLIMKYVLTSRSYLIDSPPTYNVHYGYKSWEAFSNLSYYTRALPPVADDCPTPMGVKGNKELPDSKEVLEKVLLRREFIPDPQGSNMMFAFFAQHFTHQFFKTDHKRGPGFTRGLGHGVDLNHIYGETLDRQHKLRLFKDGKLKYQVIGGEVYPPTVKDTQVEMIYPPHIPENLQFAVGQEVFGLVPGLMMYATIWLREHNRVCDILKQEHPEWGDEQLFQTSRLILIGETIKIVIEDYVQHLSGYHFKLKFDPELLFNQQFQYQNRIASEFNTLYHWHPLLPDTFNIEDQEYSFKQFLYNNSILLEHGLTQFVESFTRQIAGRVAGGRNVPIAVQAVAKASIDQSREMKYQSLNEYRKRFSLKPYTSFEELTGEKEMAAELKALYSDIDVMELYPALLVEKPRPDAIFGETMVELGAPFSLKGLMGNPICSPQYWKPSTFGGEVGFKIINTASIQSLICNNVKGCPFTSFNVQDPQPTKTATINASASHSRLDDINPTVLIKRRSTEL
The series is described as follows: Inhibition against prostaglandin G/H synthase 2 from mouse resident macrophages.

A short description of series [2]: Gastric toxicity of the compound. An outline of the steps:
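Male Swiss mice, fasted overnight with water, were dosed orally at 400 mg/kg or given vehicle, and killed by cervical dislocation 5 h later. The stomach was opened and mucosal damage scored blind from 0 (normal) to 5 (perforation). Mean ± SEM, 8 animals/group.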

Series [3] is filed under the species Mus musculus. The series can be described thus: Compound was evaluated for its effective dose to inhibit exudate PGE-2. An outline of the steps: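 Mice given compound or vehicle orally 18 h after air-pouch induction; 1 h later 500 µL sterile 1% carrageenan injected into pouch; sacrifice 5 h after carrageenan. Pouch lavaged with 2 mL heparinized HBSS, kept on ice, PGE2 measured by EIA after solid-phase extraction. ED50 from 3 or 4 dose points, at least 8 mice/group.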

For series [4], the species on record is Mus musculus. The series is described as follows: Compound was evaluated for its effective dose to inhibit gastric PGE-2. It is filed as tissue-based. The following applies: Stomach. Summed up:
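Mice with air pouches (18 h old) were dosed orally with compound or vehicle. After 1 h, 500 µL sterile 1% carrageenan was injected into the pouch, and mice were killed 5 h later. Pouch lavage (heparinized HBSS) was cooled on ice, and PGE2 was measured by EIA after solid-phase extraction. Excised stomachs were rinsed and incubated 15 min in PBS, and supernatant PGE2 was measured by EIA. ED50 from 3 or 4 doses, at least 8 mice/group.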

In another series the test system is Rattus norvegicus. The series is described as follows: Inhibition of edema after oral administration at 2 mg/kg, twice daily. In kind it is functional. Summed up:
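Adjuvant-induced arthritis in female Lewis rats. Compound was given orally at 2 mg/kg twice daily, and noninjected paw edema inhibition was read at day 21, 10 rats/group.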

Series [5] addresses T2, Prostaglandin G/H synthase 1 (Mus musculus, UniProt P22437).
T2 sequence (P22437 whole entry): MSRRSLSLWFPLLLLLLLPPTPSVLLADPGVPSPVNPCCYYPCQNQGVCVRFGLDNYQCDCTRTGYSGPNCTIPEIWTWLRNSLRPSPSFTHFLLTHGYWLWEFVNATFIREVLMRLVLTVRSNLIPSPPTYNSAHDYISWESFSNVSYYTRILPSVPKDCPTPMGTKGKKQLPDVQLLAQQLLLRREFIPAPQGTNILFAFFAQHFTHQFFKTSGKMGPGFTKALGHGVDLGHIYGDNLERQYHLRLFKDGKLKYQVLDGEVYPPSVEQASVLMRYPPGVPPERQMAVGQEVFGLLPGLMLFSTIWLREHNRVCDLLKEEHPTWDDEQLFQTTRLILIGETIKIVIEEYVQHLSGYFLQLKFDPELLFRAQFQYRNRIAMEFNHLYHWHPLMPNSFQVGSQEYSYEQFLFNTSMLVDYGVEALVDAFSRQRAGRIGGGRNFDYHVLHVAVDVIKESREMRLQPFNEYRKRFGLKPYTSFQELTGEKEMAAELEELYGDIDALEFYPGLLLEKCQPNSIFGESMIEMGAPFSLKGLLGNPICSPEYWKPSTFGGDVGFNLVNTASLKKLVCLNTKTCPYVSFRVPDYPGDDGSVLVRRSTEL
The series can be described thus: Inhibition against prostaglandin G/H synthase 1 from mouse resident macrophages.

One may read the IC50 as the concentration at which inhibition is half-maximal. The term ED50 denotes the dose at which the effect has come halfway, by size or by number of responders. Low values mean greater potency, high ones weaker potency. One may read the inhibition in vivo as the share of the control response that was lost under treatment. A low value points to a response near the control. As to `Fc1ccc(-c2[nH]c(-c3ccc(F)cc3)c3c2CCC3)cc1`, the IC50 in series [1] was determined as 2.9 nM; in series [5] it was 100 nM. Also, the Gastric score in series [2] is 0.7. In addition, the ED50 in the series listed under Mus musculus [3] is 20 mg/kg; in the series listed under Mus musculus [4] it was over 80 mg/kg. The compound also gave an inhibition in vivo at 2 mg/kg with Rattus norvegicus of 14%.

For the origin of these results see ChEMBL document CHEMBL1133534, “1,3-Diaryl-4,5,6,7-tetrahydro-2H-isoindole derivatives: a new series of potent and selective COX-2 inhibitors in which a sulfonyl group is not a structural requisite” (J Med Chem, 2000).
